Test results from ChEMBL document CHEMBL1154719, “Click chemistry: studies on the synthesis of novel fluorous tagged triazol-4-yl substituted quinazoline derivatives and their biological evaluation--theoretical and experimental validation” (2010).
In brackets after ≈: the same amount, converted by molar mass.

What was measured:
Format in all cases: functional
[1] = test system: Staphylococcus epidermidis; assay: Antibacterial activity against Staphylococcus epidermidis MTCC 435 by broth dilution method
Outline: (§1)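 MIC by broth dilution in nutrient broth. Test bacteria were kept on nutrient agar slants and subcultured in Petri dishes before testing.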

Escherichia coli = assay: Antibacterial activity against Escherichia coli MTCC 443 by broth dilution method; outline: as §1
Bacillus subtilis = assay: Antibacterial activity against Bacillus subtilis MTCC 441 by broth dilution method; outline: as §1
Pseudomonas aeruginosa = assay: Antibacterial activity against Pseudomonas aeruginosa MTCC 741 by broth dilution method; outline: as §1
Staphylococcus aureus = assay: Antibacterial activity against Staphylococcus aureus MTCC 96 by broth dilution method; outline: as §1
Candida albicans [2] = assay: Antifungal activity against Candida albicans MTCC 227 at 100 ug/ml after 48 hrs by agar cup diffusion method; conditions: MTCC 227, 48 h, read-out: DIZ
Outline: (§2)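 Agar cup diffusion on autoclaved potato dextrose agar plates. Each plate was spread with 0.5 ml of a week-old culture, and test solutions at 30 and 100 per ml were added to cups. Plates were held at 28 °C for 48 h, and inhibition zone diameters were read in mm. Acetone served as the solvent control and amphotericin-B as the reference.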

Saccharomyces cerevisiae [3] = assay: Antifungal activity against Saccharomyces cerevisiae MTCC 36 at 100 ug/ml after 48 hrs by agar cup diffusion method; conditions: MTCC 36, 48 h, read-out: DIZ; outline: as §2
Diutina rugosa [4] = assay: Antifungal activity against Candida rugosa NCIM 3462 at 100 ug/ml after 48 hrs by agar cup diffusion method; conditions: NCIM 3462, 48 h, read-out: DIZ; outline: as §2
Rhizopus arrhizus [5] = assay: Antifungal activity against Rhizopus oryzae MTCC 262 at 100 ug/ml after 48 hrs by agar cup diffusion method; conditions: MTCC 262, 48 h, read-out: DIZ; outline: as §2
Diutina rugosa [6] = assay: Antifungal activity against Candida rugosa NCIM 3462 at 30 ug/ml after 48 hrs by agar cup diffusion method; conditions: NCIM 3462, 48 h, read-out: DIZ; outline: as §2
Saccharomyces cerevisiae [7] = assay: Antifungal activity against Saccharomyces cerevisiae MTCC 36 at 30 ug/ml after 48 hrs by agar cup diffusion method; conditions: MTCC 36, 48 h, read-out: DIZ; outline: as §2
Aspergillus niger [8] = assay: Antifungal activity against Aspergillus niger MTCC 1344 at 100 ug/ml after 48 hrs by agar cup diffusion method; conditions: MTCC 1344, 48 h, read-out: DIZ; outline: as §2
Aspergillus flavus [9] = assay: Antifungal activity against Aspergillus flavus MTCC 277 at 100 ug/ml after 48 hrs by agar cup diffusion method; conditions: MTCC 277, 48 h, read-out: DIZ; outline: as §2
Aspergillus flavus [10] = assay: Antifungal activity against Aspergillus flavus MTCC 277 at 30 ug/ml after 48 hrs by agar cup diffusion method; conditions: MTCC 277, 48 h, read-out: DIZ; outline: as §2
Rhizopus arrhizus [11] = assay: Antifungal activity against Rhizopus oryzae MTCC 262 at 30 ug/ml after 48 hrs by agar cup diffusion method; conditions: MTCC 262, 48 h, read-out: DIZ; outline: as §2
Saccharomyces cerevisiae [12] = assay: Antifungal activity against Saccharomyces cerevisiae MTCC 36 at 50 ug/ml after 48 hrs by agar cup diffusion method; conditions: MTCC 36, 48 h, read-out: DIZ
Outline: (§3)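 Amphotericin-B reference at 50 per ml in the agar cup assay on potato dextrose agar. Plates were spread with 0.5 ml of a week-old fungal culture, incubated at 28 °C for 48 h, and inhibition zone diameter was read in mm. Acetone served as the negative control.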

Rhizopus arrhizus [13] = assay: Antifungal activity against Rhizopus oryzae MTCC 262 at 50 ug/ml after 48 hrs by agar cup diffusion method; conditions: MTCC 262, 48 h, read-out: DIZ; outline: as §3
Aspergillus flavus [14] = assay: Antifungal activity against Aspergillus flavus MTCC 277 at 50 ug/ml after 48 hrs by agar cup diffusion method; conditions: MTCC 277, 48 h, read-out: DIZ; outline: as §3
Candida albicans [15] = assay: Antifungal activity against Candida albicans MTCC 227 at 50 ug/ml after 48 hrs by agar cup diffusion method; conditions: MTCC 227, 48 h, read-out: DIZ; outline: as §3
Aspergillus niger [16] = assay: Antifungal activity against Aspergillus niger MTCC 1344 at 50 ug/ml after 48 hrs by agar cup diffusion method; conditions: MTCC 1344, 48 h, read-out: DIZ
Outline: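 Agar cup diffusion on potato dextrose agar plates. 0.5 ml of a week-old A. niger culture spread over the solidified agar, then test solutions added to cups. Acetone served as negative control and amphotericin-B as positive control. Plates kept at 28 °C for 48 h. Read-out was inhibition zone diameter in mm.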

Diutina rugosa [17] = assay: Antifungal activity against Candida rugosa NCIM 3462 at 50 ug/ml after 48 hrs by agar cup diffusion method; conditions: NCIM 3462, 48 h, read-out: DIZ; outline: as §3
Aspergillus niger [18] = assay: Antifungal activity against Aspergillus niger MTCC 1344 at 30 ug/ml after 48 hrs by agar cup diffusion method; conditions: MTCC 1344, 48 h, read-out: DIZ; outline: as §2
Candida albicans [19] = assay: Antifungal activity against Candida albicans MTCC 227 at 30 ug/ml after 48 hrs by agar cup diffusion method; conditions: MTCC 227, 48 h, read-out: DIZ; outline: as §2

Q: With CN[C@@H]1[C@H](O[C@H]2[C@H](O[C@H]3[C@H](O)[C@@H](O)[C@H](N=C(N)N)[C@@H](O)[C@@H]3N=C(N)N)O[C@@H](C)[C@]2(O)C=O)O[C@@H](CO)[C@H](O)[C@H]1O [STREPTOMYCIN] as the compound, how does the MIC [1] read?
A: 1.56 µg/mL (≈ 2.69 µM)

Q: And the MIC (Escherichia coli)?
A: 3.12 µg/mL (≈ 5.37 µM)

Q: What about the MIC (Bacillus subtilis) of the same compound?
A: 6.25 µg/mL (≈ 10.7 µM)

Q: What about the MIC (Pseudomonas aeruginosa) of the same compound?
A: 3.12 µg/mL (≈ 5.37 µM)

Q: And the MIC (Staphylococcus aureus)?
A: 1.56 µg/mL (≈ 2.68 µM)

Q: Which results are given for O=c1c2ccccc2nc(C(F)(F)F)n1Cc1cn(CCC(F)(F)C(F)(F)C(F)(F)C(F)(F)C(F)(F)C(F)(F)F)nn1?
A: zone of inhibition at 100 µg/mL (Candida albicans [2]): 9 mm; zone of inhibition at 100 µg/mL (Saccharomyces cerevisiae [3]): 12 mm; MIC [1]: 150 µg/mL (≈ 234 µM); zone of inhibition at 100 µg/mL (Diutina rugosa [4]): 13 mm; zone of inhibition at 100 µg/mL (Rhizopus arrhizus [5]): 13 mm; zone of inhibition at 30 µg/mL (Diutina rugosa [6]): 8 mm; zone of inhibition at 30 µg/mL (Saccharomyces cerevisiae [7]): 9 mm; MIC (Escherichia coli): 75 µg/mL (≈ 117 µM); MIC (Bacillus subtilis): 150 µg/mL (≈ 234 µM); zone of inhibition at 100 µg/mL (Aspergillus niger [8]): 9 mm; zone of inhibition at 100 µg/mL (Aspergillus flavus [9]): 12 mm; MIC (Pseudomonas aeruginosa): 75 µg/mL (≈ 117 µM); MIC (Staphylococcus aureus): 150 µg/mL (≈ 234 µM); zone of inhibition at 30 µg/mL (Aspergillus flavus [10]): 9 mm; zone of inhibition at 30 µg/mL (Rhizopus arrhizus [11]): 8 mm

Q: CC1(C)S[C@@H]2[C@H](NC(=O)Cc3ccccc3)C(=O)N2[C@H]1C(=O)O [PENICILLIN G] was tested. Which MIC [1] did it give?
A: 3.12 µg/mL (≈ 9.35 µM)

Q: What about the MIC (Escherichia coli) of the same compound?
A: 6.25 µg/mL (≈ 18.7 µM)

Q: What about the MIC (Bacillus subtilis) of the same compound?
A: 1.53 µg/mL (≈ 4.56 µM)

Q: And the MIC (Pseudomonas aeruginosa)?
A: 12.5 µg/mL (≈ 37.4 µM)

Q: What about the MIC (Staphylococcus aureus) of the same compound?
A: 6.25 µg/mL (≈ 18.7 µM)

Q: What does the source list for C[C@@H]1[C@H](O)[C@@H](C)/C=C/C=C/C=C/C=C/C=C/C=C/C=C/[C@H](O[C@@H]2O[C@H](C)[C@@H](O)[C@H](N)[C@@H]2O)C[C@@H]2O[C@](O)(C[C@@H](O)C[C@@H](O)[C@H](O)CC[C@@H](O)C[C@@H](O)CC(=O)O[C@H]1C)C[C@H](O)[C@H]2C(=O)O [AMPHOTERICIN B]?
A: zone of inhibition at 50 µg/mL (Saccharomyces cerevisiae [12]): 22 mm; zone of inhibition at 50 µg/mL (Rhizopus arrhizus [13]): 24 mm; zone of inhibition at 50 µg/mL (Aspergillus flavus [14]): 25 mm; zone of inhibition at 50 µg/mL (Candida albicans [15]): 23.5 mm; zone of inhibition at 50 µg/mL (Aspergillus niger [16]): 25 mm; zone of inhibition at 50 µg/mL (Diutina rugosa [17]): 22 mm

Q: O=c1c2ccccc2nc(-c2ccccc2)n1Cc1cn(CCC(F)(F)C(F)(F)C(F)(F)C(F)(F)C(F)(F)C(F)(F)F)nn1 was tested. Which zone of inhibition at 100 µg/mL (Candida albicans [2]) did it give?
A: 12 mm

Q: What about the zone of inhibition at 100 µg/mL (Saccharomyces cerevisiae [3]) of the same compound?
A: 12 mm

Q: What about the MIC [1] of the same compound?
A: 150 µg/mL (≈ 231 µM)

Q: What about the zone of inhibition at 100 µg/mL (Diutina rugosa [4]) of the same compound?
A: 10 mm

Q: What about the zone of inhibition at 30 µg/mL (Aspergillus niger [18]) of the same compound?
A: 9 mm

Q: And the zone of inhibition at 30 µg/mL (Candida albicans [19])?
A: 9 mm

Q: What about the zone of inhibition at 100 µg/mL (Rhizopus arrhizus [5]) of the same compound?
A: 10 mm

Q: What about the zone of inhibition at 30 µg/mL (Saccharomyces cerevisiae [7]) of the same compound?
A: 8 mm

Q: What about the MIC (Escherichia coli) of the same compound?
A: 75 µg/mL (≈ 115 µM)

Q: What about the MIC (Bacillus subtilis) of the same compound?
A: 150 µg/mL (≈ 231 µM)

Q: And the zone of inhibition at 100 µg/mL (Aspergillus niger [8])?
A: 12 mm

Q: And the zone of inhibition at 100 µg/mL (Aspergillus flavus [9])?
A: 12 mm

Q: And the MIC (Pseudomonas aeruginosa)?
A: 37.5 µg/mL (≈ 57.7 µM)

Q: What about the MIC (Staphylococcus aureus) of the same compound?
A: 150 µg/mL (≈ 231 µM)

Q: What about the zone of inhibition at 30 µg/mL (Aspergillus flavus [10]) of the same compound?
A: 8 mm

Q: With FC(F)(F)c1nc(OCc2cn(CCC(F)(F)C(F)(F)C(F)(F)C(F)(F)C(F)(F)C(F)(F)C(F)(F)C(F)(F)F)nn2)c2ccccc2n1 as the compound, how does the zone of inhibition at 100 µg/mL (Candida albicans [2]) read?
A: 9 mm

Q: And the MIC [1]?
A: 150 µg/mL (≈ 202 µM)

Q: And the MIC (Escherichia coli)?
A: 150 µg/mL (≈ 202 µM)

Q: And the MIC (Bacillus subtilis)?
A: 150 µg/mL (≈ 202 µM)

Q: What about the zone of inhibition at 100 µg/mL (Aspergillus niger [8]) of the same compound?
A: 9 mm

Q: What about the MIC (Pseudomonas aeruginosa) of the same compound?
A: 150 µg/mL (≈ 202 µM)

Q: And the MIC (Staphylococcus aureus)?
A: 150 µg/mL (≈ 202 µM)

Q: Which results are given for FC(F)(F)C(F)(F)C(F)(F)C(F)(F)C(F)(F)C(F)(F)C(F)(F)C(F)(F)CCn1nncc1COc1nc(-c2ccccc2)nc2ccccc12?
A: zone of inhibition at 100 µg/mL (Candida albicans [2]): 12 mm; zone of inhibition at 100 µg/mL (Saccharomyces cerevisiae [3]): 9 mm; MIC [1]: 9.38 µg/mL (≈ 12.5 µM); zone of inhibition at 100 µg/mL (Diutina rugosa [4]): 12 mm; zone of inhibition at 30 µg/mL (Aspergillus niger [18]): 8 mm; zone of inhibition at 30 µg/mL (Candida albicans [19]): 8 mm; zone of inhibition at 100 µg/mL (Rhizopus arrhizus [5]): 12 mm; MIC (Escherichia coli): 75 µg/mL (≈ 100 µM); MIC (Bacillus subtilis): 37.5 µg/mL (≈ 50 µM); zone of inhibition at 100 µg/mL (Aspergillus niger [8]): 12 mm; zone of inhibition at 100 µg/mL (Aspergillus flavus [9]): 9 mm; MIC (Pseudomonas aeruginosa): 37.5 µg/mL (≈ 50 µM); MIC (Staphylococcus aureus): 9.38 µg/mL (≈ 12.5 µM)

Q: Which results are given for O=c1c2ccccc2nc(C(F)(F)F)n1Cc1cn(CCC(F)(F)C(F)(F)C(F)(F)C(F)(F)C(F)(F)C(F)(F)C(F)(F)C(F)(F)F)nn1?
A: zone of inhibition at 100 µg/mL (Candida albicans [2]): 9 mm; zone of inhibition at 100 µg/mL (Saccharomyces cerevisiae [3]): 9 mm; MIC [1]: 75 µg/mL (≈ 101 µM); zone of inhibition at 30 µg/mL (Aspergillus niger [18]): 7 mm; zone of inhibition at 30 µg/mL (Candida albicans [19]): 7 mm; MIC (Escherichia coli): 75 µg/mL (≈ 101 µM); MIC (Bacillus subtilis): 75 µg/mL (≈ 101 µM); zone of inhibition at 100 µg/mL (Aspergillus niger [8]): 9 mm; zone of inhibition at 100 µg/mL (Aspergillus flavus [9]): 9 mm; MIC (Pseudomonas aeruginosa): 75 µg/mL (≈ 101 µM); MIC (Staphylococcus aureus): 75 µg/mL (≈ 101 µM)
